Key:
Assay type in all cases: functional
Rattus norvegicus [1] = species: Rattus norvegicus; assay: Tested for the vasorelaxant potency in methoxamine contracted rat aorta
Procedure, shortened: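 Rat aortic tissue contracted with methoxamine. The IC50 is the concentration producing relaxation.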

Rattus norvegicus [2] = species: Rattus norvegicus; assay: Concentration necessary for increase in time to contracture by 25% in the globally ischemic rat hearts
Procedure, shortened: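 Isolated rat hearts, perfused and then made globally ischemic. The EC25 is the concentration giving a 25% increase in time to onset of contracture. Time to contracture is the time during total global ischemia for end-diastolic pressure to rise 5 mmHg above baseline.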

Rattus norvegicus [3] = species: Rattus norvegicus; assay: Ratio of the concentration increasing time to contracture by 25% (EC25) in rat heart and concentration showing vasorelaxant potency (IC50) in rat aorta.
Procedure, shortened: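 Cardiac selectivity index: the ratio of vasorelaxant potency (IC50 for relaxing methoxamine-contracted rat aorta) to anti-ischemic potency (EC25 for increasing time to contracture in globally ischemic isolated perfused rat hearts).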

Rattus norvegicus [4] = species: Rattus norvegicus; assay: Concentration necessary for increase in time to contracture at a concentration of 10 uM in ischemic rat hearts

IC50 (Rattus norvegicus [1]) [µM]	SMILES	EC25 (Rattus norvegicus [2]) [µM]	Ratio (Rattus norvegicus [3])	Increase (Rattus norvegicus [2]) [%]	Activity (Rattus norvegicus [4]) [%]
2.7	Cc1ccc(N/C(=N/[C@@H]2c3cc(C#N)ccc3OC(C)(C)[C@H]2O)NC#N)cc1	1.6	0.6		
	Cc1cccc(N/C(=N/[C@@H]2c3cc(C#N)ccc3OC(C)(C)[C@H]2O)NC#N)c1	2.7			
4.1	COC(=O)c1cccc(N/C(=N/[C@@H]2c3cc(C#N)ccc3OC(C)(C)[C@H]2O)NC#N)c1				
1.6	CC1(C)Oc2ccc(C#N)cc2[C@@H](/N=C(\NC#N)Nc2cccc(C(F)(F)F)c2)[C@@H]1O	5.3	3.3		
21	CC(=O)c1ccc(N/C(=N/[C@@H]2c3cc(C#N)ccc3OC(C)(C)[C@H]2O)NC#N)cc1	52	2.5		
	CC1(C)Oc2ccc(C#N)cc2[C@@H](n2c(O)nc3ccccc32)[C@@H]1O	11.7			
8.4	CC(=O)c1cccc(N/C(=N/[C@@H]2c3cc(C#N)ccc3OC(C)(C)[C@H]2O)NC#N)c1				
32.5	COc1ccc(N/C(=N/[C@@H]2c3cc(C#N)ccc3OC(C)(C)[C@H]2O)NC#N)cc1	5.3	0.16		
> 100	CC1(C)Oc2ccc(C#N)cc2[C@@H](/N=C(\NC#N)Nc2ccc(C(=O)O)cc2)[C@@H]1O				
5.6	CC1(C)Oc2ccc(C#N)cc2[C@@H](NC(=O)NCc2ccccc2)[C@@H]1O	>30			
18.4	COC(=O)c1ccc(N/C(=N/[C@@H]2c3cc(C#N)ccc3OC(C)(C)[C@H]2O)NC#N)cc1				
> 100	CC1(C)Oc2ccc(C#N)cc2[C@@H](/N=C(\NC#N)Oc2ccccc2)[C@@H]1O	68.8			
2.4	CC1(C)Oc2ccc(C#N)cc2[C@@H](/N=C(\NC#N)NCc2ccccc2)[C@@H]1O	>30			
41.3	CC1(C)Oc2ccc(C#N)cc2[C@@H](/N=C(\NC#N)Nc2ccc3c(c2)CCC3)[C@@H]1O	3.5	0.08		
0.5	CC1(C)Oc2ccc(C#N)cc2[C@@H](NC(=O)Nc2cccnc2)[C@@H]1O	4.2	8.4		
5.1	Cc1ccc(N/C(=N/[C@@H]2c3cc(C#N)ccc3OC(C)(C)[C@H]2O)NC#N)cc1C	2.5	0.49		
1.66	CC1(C)Oc2ccc(C#N)cc2[C@@H](/N=C(\NC#N)Nc2ccc(Cl)c(F)c2)[C@@H]1O				
4.6	CC1(C)Oc2ccc(C#N)cc2[C@@H](/N=C(\NC#N)Nc2ccc(Cl)c(Cl)c2)[C@@H]1O	12.9	2.8		
8.5	CC1(C)Oc2ccc(C#N)cc2[C@@H](NC(=O)Nc2ccncc2)[C@@H]1O			1	
	CCC(C)(C)/N=C(\NC#N)N[C@@H]1c2cc(C#N)ccc2OC(C)(C)[C@H]1O		0.7		
	CC1(C)Oc2ccc(C#N)cc2[C@@H](/N=C(\NC#N)Nc2ccc(C(F)(F)F)cc2)[C@@H]1O		1.4		

IC50 (Rattus norvegicus [1]) [µM]	SMILES	EC25 (Rattus norvegicus [2]) [µM]	Ratio (Rattus norvegicus [3])	Increase (Rattus norvegicus [2]) [%]	Activity (Rattus norvegicus [4]) [%]
1.8	CC1(C)Oc2ccc(C#N)cc2[C@@H](NC(=O)Cc2ccccc2)[C@@H]1O	22.2	12.3		
6.3	CSc1ccc(N/C(=N/[C@@H]2c3cc(C#N)ccc3OC(C)(C)[C@H]2O)NC#N)cc1				
0.44	CC1(C)Oc2ccc(C#N)cc2[C@@H](NC(=O)Nc2ccccn2)[C@@H]1O	2.6	5.9		
> 100	CC1(C)Oc2ccc(C#N)cc2[C@@H](/N=C(\NC#N)Nc2cccc(C(=O)O)c2)[C@@H]1O				
0.6	CC1(C)Oc2ccc(C#N)cc2[C@@H](/N=C(\NC#N)Nc2cccc(Cl)c2)[C@@H]1O	1.4	2.3		
0.3	CC1(C)Oc2ccc(C#N)cc2[C@@H](/N=C(\NC#N)Nc2ccc([N+](=O)[O-])cc2)[C@@H]1O	6.2	20.6		
0.67	CC1(C)Oc2ccc(C#N)cc2[C@@H](/N=C(\NC#N)Nc2cccc([N+](=O)[O-])c2)[C@@H]1O	5	7.5		
0.03	CC1(C)Oc2ccc(C#N)cc2[C@@H](NC(=O)c2ccccc2)[C@@H]1O	11.8	393		
	COC(=O)c1cn([C@@H]2c3cc(C#N)ccc3OC(C)(C)[C@H]2O)c2ccccc12	3.2			
23.7	CC1(C)Oc2ccc(C#N)cc2[C@@H](N2CCN(c3ccccc3)C2=O)[C@@H]1O	10	0.42		
4.9	CC1(C)Oc2ccc(C#N)cc2[C@@H](/N=C(\NC#N)Sc2ccccc2)[C@@H]1O	>30			
1.4	CSc1cccc(N/C(=N/[C@@H]2c3cc(C#N)ccc3OC(C)(C)[C@H]2O)NC#N)c1	8.2	5.6		
	COC(=O)c1cc2ccccc2n1[C@@H]1c2cc(C#N)ccc2OC(C)(C)[C@H]1O	8.1			
	C/N=C(\NC#N)N[C@@H]1c2cc(C#N)ccc2OC(C)(C)[C@H]1O	13.3	66.5		
2.2	CC1(C)Oc2ccc(C#N)cc2[C@@H](n2cc(C#N)c3ccccc32)[C@@H]1O	25.5	11.5		
3.5	CC1(C)Oc2ccc(C#N)cc2[C@@H](/N=C(\NC#N)NNc2ccccc2)[C@@H]1O				4
	CC1(C)Oc2ccc(C#N)cc2[C@@H](/N=C(\NC#N)Nc2ccc(Cl)cc2)[C@@H]1O		1.4		
	CC1(C)Oc2ccc(C#N)cc2[C@@H](/N=C(\NC#N)Nc2ccccc2)[C@@H]1O (stereo in doubt; 3)	11	7.9		
	CC1(C)Oc2ccc(C#N)cc2[C@@H](/N=C(\NC#N)Nc2ccccc2)[C@@H]1O (stereo in doubt; 22)	6.1	4.7		
	CC1(C)Oc2ccc(C#N)cc2[C@@H](N2CCCC2=O)[C@@H]1O [CROMAKALIM]		278.1		

— ChEMBL document CHEMBL1128515, “Cardioselective anti-ischemic ATP-sensitive potassium channel openers. 3. Structure-activity studies on benzopyranyl cyanoguanidines: modification of the cyanoguanidine portion” (J Med Chem, 1995)
